# Measurements from PubChem BioAssay AID504383 (The Scripps Research Institute Molecular Screening Center, 2011).
# In all, about 2,500 compounds went through this assay and about 1,200 (48%) were called active. So high a share suggests a set chosen from earlier hits. Some of the results follow. Unmarked numbers belong to inactive results.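 Rule for the calls: active = mean activation above the low control average plus 3 SD, as set in the primary screen (cut at about 12% in these data); inactive = the rest.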
# Biological target: Troponin I, cardiac muscle (Homo sapiens) + Troponin T, cardiac muscle (Homo sapiens) + Troponin C, slow skeletal and cardiac muscles (Homo sapiens) (UniProt P19429+P45379+P63316)
# Assay: calcium sensitizers of cardiac thin filaments – biochemical, IANBD-TnC fluorescence, triplicate, confirmation (AID 504383);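 note: 0% = DMSO at 0.472 mM calcium and 100% = DMSO at 2.9 mM calcium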
# Settings: IANBD-labeled cardiac RTF, Ca2+ sensitivity fluorescence; at 7.2 µM; active compounds read high; scaled from EC20 to saturating calcium; tested at EC20 calcium, 0.472 mM
# How it was run: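 Assay system: labelled regulated thin filament protein complex; schedule: 15 min compound incubation with filaments at 25 °C; benchmarks: low control EC20 calcium, high control EC100 calcium; reagent: Ca2+ 0.472 mM, EC20 level; doses: one dose, 7.2 µM nominal; evaluation: fluorescence gain scaled between EC20 and EC100 calcium controls; signal: filament fluorescence intensity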
row,SMILES,activation
1,O=C(c1ccccc1Nc1ccc(SC(F)F)cc1)N1CCCCC1,5.45%
2,O=C(N/N=C/c1ccc([N+](=O)[O-])cc1)c1cc(-c2ccc3c(c2)OCO3)n[nH]1,0.5%
3,COc1ccccc1/C=C/CN1CCC(CO)(Cc2ccccc2)CC1,11.1%
4,O=c1ccc2cc3c4c(c2o1)CCCN4CCC3,33.6% (active)
5,CCc1ccc(/C=C2\Oc3c(ccc(O)c3CN3CCN(C)CC3)C2=O)cc1,8.07%
6,Cc1cnc(C(=O)Nc2nnc(SCc3c(Cl)cccc3Cl)s2)cn1,15% (active)
7,CN1C(=O)/C(=C\C=C2/CCCN2C)N(C)C1=S,173% (active)
8,CCOc1cccc2c1OC1(C)CC2NC(=O)N1c1cccc(C(=O)NCc2ccccn2)c1 (stereo not drawn),5.07%
9,COc1cc(OC)c(OC)cc1/C=C1/Cc2ccccc2C1=O,8.78%
10,O=C(Cc1ccc(Cl)cc1)NNS(=O)(=O)c1ccc([N+](=O)[O-])cc1,275% (active)
11,O=C(Nc1ccccc1)OC1CCC2CC1CCC2OC(=O)Nc1ccccc1 (stereo not drawn),7.87%
12,CCCC1OC23CCCCC2C(C#N)(C#N)C1(C#N)C(=N)O3 (stereo not drawn),179% (active)
13,CN1CCN(/N=C/c2ccc(OCc3ccccc3)cc2)CC1,309% (active)
14,CCCCCOc1ccc(CN2CCOCC2)cc1Cl,74.8% (active)
15,COc1cc(C(=O)Nc2ccc(Cl)c(C(F)(F)F)c2)cc(OC)c1OC,9.75%
16,N#CC1(C#N)CC(C=O)=C(N)C1(C#N)CC(=O)c1ccc(F)cc1 (stereo not drawn),18.1% (active)
17,N=c1oc2c3c4c(cc2cc1C(=O)Nc1ccccc1)CCCN4CCC3,88.7% (active)
18,Cc1ccc(N=Nc2c(O)n(CN3CCOCC3)c3ccccc23)cc1,35.8% (active)
19,COc1ccc(-c2c3c(=O)n(C)c(=O)n(C)c3cn2-c2cccc(OC)c2)cc1,1.1%
20,COc1ccc(NC(=O)NS(=O)(=O)c2ccc(C)cc2)cn1,7.89%

row,SMILES,activation
1,Cc1ccc(C(=O)N(C)CC(=O)Nc2cccc(F)c2)cc1S(=O)(=O)N1CCCCC1,6.56%
2,CCn1c(O)c(/C=N/N=C/c2ccccc2)c2ccc(C3=NNC(=O)CC3)cc21,10.2%
3,CC(C)CC[C@@H](O)[C@](C)(O)C1CC[C@@]2(O)C3=CC(=O)[C@@H]4C[C@@H](O)[C@@H](O)C[C@]4(C)C3CC[C@]12C (stereo partly drawn),279% (active)
4,N#C/C(=C\c1ccc(O)c(O)c1)C(=O)NCCCc1ccccc1,4.22%
5,COc1ccccc1-[n+]1c(C)cc(/C=C2\Sc3ccccc3N2C)cc1C,12% (active)
6,Cc1cc2nc3c(=O)[nH]c(=S)[nH]c3nc2cc1NC(=O)C(F)(F)F,25.4% (active)
7,CCSc1nnc(-c2sc3nnc(-c4ccccc4)c(-c4ccccc4)c3c2N)o1,6.28%
8,O=C(CN1C(=O)c2ccccc2C1=O)NCc1ccc(N2CCOCC2)cc1,12.4% (active)
9,O=C(NN1C(=O)/C(=C/c2ccc(O)cc2)SC1=S)c1cccc(O)c1,12.5% (active)
10,CCCC[C@H]1COCCS(=O)(=O)N1Cc1ccc(F)cc1,0.38%
11,CC(C)CN1CCC(C(=O)N2CCN(c3ccccc3F)CC2)CC1,4.79%
12,CCOc1ccc(CCNC(=O)c2ccc(CNS(=O)(=O)c3ccccc3)cc2)cc1OCC,4.87%
13,Nc1ccn([C@H]2C[C@H](O)[C@@H](CO)O2)c(=O)n1,11.1%
14,O=C(NCc1ccco1)C1CC(c2c(Cl)cccc2Cl)=NO1 (stereo not drawn),0.26%
15,CCC(Oc1cc(Cl)ccc1Cl)C(=O)NNC(=O)CCC(=O)O (stereo not drawn),12.2% (active)
16,Nc1cccc(N2C(=O)c3cccc4c(N)ccc(c34)C2=O)c1,8.12%
17,O=C1c2ccccc2C(=O)N1CC1=NCCc2ccccc21,11.2%
18,CN1CC=C2C(C#N)=C(N)C(C#N)(C#N)C(c3ccsc3)C2C1 (stereo not drawn),7.36%
19,Cc1c(O)c2c3c(cccc3c1O)C(=O)N(c1ccccc1)C2=O,67.4% (active)
20,CCCCN1C(=O)/C(=C/C=C2/CC(C)(C)CN2C)SC1=S,2.58%

row,SMILES,activation
1,O=C(/C=C/c1nc2ccccc2s1)N1CCCCCC1,35% (active)
2,CC(/C=N/Nc1ccc2nncn2n1)=C\c1ccccc1,70.4% (active)
3,COc1ccc(CCC(=O)N2CCc3ccccc32)cc1,6.5%
4,O=C(c1ccc(COc2ccccc2Br)o1)N1N=C(C(F)F)CC1(O)C(F)F (stereo not drawn),34.5% (active)
5,Cc1ccc(C(C(=O)NC2CCCC2)N(C(=O)Cc2cccs2)c2cccc(C)c2C)o1 (stereo not drawn),7.72%
6,COc1ccccc1Nc1nc(N2CCOCC2)nc(N2CCOCC2)n1,7.77%
7,Cn1c(CCNC(=O)c2ccco2)nc2ccccc21,919% (active)
8,CCOc1cc(/C=C2\N=C(SC(C)C(N)=O)N(c3ccc(OC(F)F)cc3)C2=O)ccc1O (stereo not drawn),32.1% (active)
9,NC(=O)NNC1=Nc2cccc3cccc1c23,6.47%
10,O=C1/C(=C\c2cc(Cl)c(O)c(Cl)c2)SC(=S)N1Cc1ccccc1,-1.15%
11,COC(=O)c1ccc(-c2ccc(F)cc2)nc1C,-3.68%
12,CCCOc1ccc(N)cc1N,10.4%
13,CC1(C)CC(=O)C2=C(C1)OC(N)=C(C#N)C21CCN(Cc2ccccc2)CC1,12.4% (active)
14,CC(=O)c1nnn(-c2cccc(C#N)c2)c1C,1.86%
15,CC1(C)CC(=O)C(CC2CCCCC2=O)C(=O)C1 (stereo not drawn),15.2% (active)
16,Cc1ccc(C2NC(=O)c3c(sc4c3CCN(C)C4)N2)o1 (stereo not drawn),12.6% (active)
17,CCN1/C(=C\c2ccc3ccccc3[n+]2CC)Sc2cc(C)ccc21,57.9% (active)
18,CC(C)Cn1c(N)c(C(=O)COC(=O)c2cc(F)cc(F)c2)c(=O)n(C)c1=O,225% (active)
